Laboratory results: ChEMBL document CHEMBL4387722

Tests used:
[1] = biological target: T1, Malate dehydrogenase, mitochondrial (Sus scrofa, UniProt P00346); experiment: Inhibition of refolded pig heart mitochondrial MDH preincubated with Escherichia coli GroEL/GroES for 45 mins using sodium mesoxalate as substrate followed by compound addition and measured after 20 to 30 mins by spectrometric analysis
T1 sequence (P00346 whole entry): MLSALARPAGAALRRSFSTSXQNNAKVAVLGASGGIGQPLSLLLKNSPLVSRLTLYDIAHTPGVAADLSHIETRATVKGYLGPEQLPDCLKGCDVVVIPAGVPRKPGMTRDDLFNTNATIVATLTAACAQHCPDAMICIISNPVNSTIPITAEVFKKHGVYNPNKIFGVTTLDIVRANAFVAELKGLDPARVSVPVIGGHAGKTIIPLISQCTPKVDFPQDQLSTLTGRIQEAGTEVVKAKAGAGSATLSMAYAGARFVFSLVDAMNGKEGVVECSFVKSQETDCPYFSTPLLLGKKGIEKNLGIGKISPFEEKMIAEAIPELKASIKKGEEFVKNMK

[2] = test system: Mycobacterium tuberculosis; experiment: Antitubercular activity against Mycobacterium tuberculosis H37Rv after 5 days; format: functional, organism-based; conditions: 120 h
E. coli GroEL/ES [3] = biological target: T2, E. coli GroEL/ES (Escherichia coli, UniProt P0A6F5); experiment: Inhibition of Escherichia coli GroEL expressed in Escherichia coli DH5alpha/Escherichia coli GroES expressed in Escherichia coli BL21 (DE3) assessed as reduction in GroEL/GroES-mediated denatured rhodanese refolding by measuring rhodanese enzyme activity after 45 mins by Fe(SCN)3 dye based spectrometric analysis
[4] = biological target: T3, Tyrosine-protein phosphatase non-receptor type 1 (Homo sapiens, UniProt P18031); experiment: Inhibition of human PTPN1 expressed in Escherichia coli Rosetta 2 (DE3) using pNPP as substrate after 45 mins by spectrophotometric method
T3 sequence (P18031 whole entry): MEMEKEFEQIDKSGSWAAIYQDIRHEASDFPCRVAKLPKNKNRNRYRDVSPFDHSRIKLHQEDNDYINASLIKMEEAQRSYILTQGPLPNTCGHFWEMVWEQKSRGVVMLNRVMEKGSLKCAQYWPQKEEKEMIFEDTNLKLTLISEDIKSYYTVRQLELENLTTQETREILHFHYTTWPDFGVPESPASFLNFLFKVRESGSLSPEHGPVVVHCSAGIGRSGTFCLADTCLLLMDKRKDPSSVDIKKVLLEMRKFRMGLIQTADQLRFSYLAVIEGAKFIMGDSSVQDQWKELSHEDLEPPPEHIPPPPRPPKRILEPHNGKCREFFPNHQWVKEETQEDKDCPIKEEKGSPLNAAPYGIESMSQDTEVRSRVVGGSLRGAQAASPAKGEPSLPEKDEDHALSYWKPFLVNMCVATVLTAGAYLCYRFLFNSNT

[5] = Inhibition of refolded rhodanese (unknown origin) preincubated with Escherichia coli GroEL/GroES for 60 mins by measuring rhodanese enzyme activity followed by compound addition by Fe(SCN)3 dye based spectrometric analysis; set-up: species or system Homo sapiens
[6] = biological target: T4, Phosphotyrosine protein phosphatase (Mycobacterium tuberculosis, UniProt A0A045ISB3); experiment: Inhibition of Mycobacterium tuberculosis His-tagged PtpB expressed in Escherichia coli Rosetta 2 (DE3) using pNPP as substrate after 30 mins by spectrophotometric method
T4 sequence (A0A045ISB3 whole entry): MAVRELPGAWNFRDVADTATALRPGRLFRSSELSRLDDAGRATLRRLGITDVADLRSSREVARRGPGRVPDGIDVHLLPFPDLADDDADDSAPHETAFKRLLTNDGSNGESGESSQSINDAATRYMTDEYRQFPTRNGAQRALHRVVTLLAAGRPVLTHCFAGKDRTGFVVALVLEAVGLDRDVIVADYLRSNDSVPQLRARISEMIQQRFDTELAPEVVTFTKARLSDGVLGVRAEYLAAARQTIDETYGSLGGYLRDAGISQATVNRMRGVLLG

[7] = Cytotoxicity against human THLE3 cells assessed as reduction in cell viability after 48 hrs by Alamar blue assay; format: cell-based
How it was run: (§1)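 Alamar Blue viability read-out. Human liver (THLE-3) and kidney (HEK 293) cells incubated with compound for 48 h. Tested in dose-response to derive CC50.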

[8] = biological target: T5, Tyrosine-protein phosphatase non-receptor type 2 (Homo sapiens, UniProt P17706); experiment: Inhibition of human PTPN2 expressed in Escherichia coli Rosetta 2 (DE3) using pNPP as substrate after 45 mins by spectrophotometric method
T5 sequence (P17706 whole entry): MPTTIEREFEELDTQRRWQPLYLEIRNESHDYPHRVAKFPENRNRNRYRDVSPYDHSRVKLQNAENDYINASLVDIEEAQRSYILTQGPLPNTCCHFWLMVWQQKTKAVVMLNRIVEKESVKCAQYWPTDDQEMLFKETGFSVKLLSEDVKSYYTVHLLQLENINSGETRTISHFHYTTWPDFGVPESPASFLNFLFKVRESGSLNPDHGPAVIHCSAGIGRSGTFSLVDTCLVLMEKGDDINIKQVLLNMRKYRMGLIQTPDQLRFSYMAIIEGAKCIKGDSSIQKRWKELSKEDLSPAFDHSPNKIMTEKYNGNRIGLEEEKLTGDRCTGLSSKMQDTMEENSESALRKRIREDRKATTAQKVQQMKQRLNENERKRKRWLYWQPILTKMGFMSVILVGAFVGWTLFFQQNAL

[9] = Cytotoxicity against human HEK293 cells assessed as reduction in cell viability after 48 hrs by Alamar blue assay; format: cell-based; how it was run: as §1
[10] = test system: Mycobacterium tuberculosis; experiment: Antitubercular activity against Mycobacterium tuberculosis H37Rv after 5 days at 200 uM relative to control; format: functional; conditions: 120 h
How it was run: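 M. tuberculosis grown in liquid culture with compound at a fixed 200 μM for 5 days. Growth inhibition expressed as percent of control.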

[11] = biological target: T6, Tyrosine-protein phosphatase non-receptor type 5 (Homo sapiens, UniProt P54829); experiment: Inhibition of human PTPN5 expressed in Escherichia coli Rosetta 2 (DE3) using pNPP as substrate after 45 mins by spectrophotometric method
T6 sequence (P54829 whole entry): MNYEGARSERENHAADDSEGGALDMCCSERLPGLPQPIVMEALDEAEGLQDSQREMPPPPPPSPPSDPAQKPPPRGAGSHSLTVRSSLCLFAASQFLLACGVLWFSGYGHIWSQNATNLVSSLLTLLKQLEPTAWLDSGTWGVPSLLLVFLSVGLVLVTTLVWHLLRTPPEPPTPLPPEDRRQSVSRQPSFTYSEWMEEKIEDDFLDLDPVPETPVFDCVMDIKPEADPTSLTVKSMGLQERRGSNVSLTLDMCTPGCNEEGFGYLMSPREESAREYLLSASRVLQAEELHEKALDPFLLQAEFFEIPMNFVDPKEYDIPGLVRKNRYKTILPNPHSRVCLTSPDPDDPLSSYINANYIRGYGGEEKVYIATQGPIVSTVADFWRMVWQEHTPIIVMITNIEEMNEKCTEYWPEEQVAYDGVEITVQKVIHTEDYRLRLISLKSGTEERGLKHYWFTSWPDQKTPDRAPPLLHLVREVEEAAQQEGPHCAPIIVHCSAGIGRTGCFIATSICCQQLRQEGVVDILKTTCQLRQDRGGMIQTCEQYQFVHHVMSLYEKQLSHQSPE

HSP60/HSP10 = HSP60/HSP10 (Homo sapiens, UniProt P10809); experiment: Inhibition of human HSP60 expressed in Escherichia coli Rosetta 2(DE3)/human HSP10 expressed in Escherichia coli Rosetta 2(DE3) pLysS cells assessed as reduction in HSP60/HSP10-mediated denatured pig heart mitochondrial MDH refolding by measuring MDH enzyme activity using sodium mesoxalate as substrate after 40 to 60 mins by spectrometric analysis
E. coli GroEL/ES [12] = biological target: T2, E. coli GroEL/ES; experiment: Inhibition of Escherichia coli GroEL expressed in Escherichia coliDH5alpha/Escherichia coli GroES expressed in Escherichia coli BL21 (DE3) assessed as reduction in GroEL/GroES-mediated denatured pig heart mitochondrial MDH refolding by measuring MDH enzyme activity using sodium mesoxalate as substrate after 20 to 40 mins by spectrometric analysis
[13] = Selectivity index, ratio of IC50 for human PTPN1 to IC50 for Mycobacterium tuberculosis PtpB
[14] = Selectivity ratio of IC50 for inhibition of human HSP60 expressed in Escherichia coli Rosetta 2(DE3)/human HSP10 expressed in Rosetta 2(DE3) pLysS cells to IC50 for inhibition of Escherichia coli GroEL expressed in Escherichia coli DH5alpha/Escherichia coli GroES expressed in Escherichia coli BL21 (DE3)
How it was run: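 Ratio of IC50s from two analogous chaperonin-mediated refolding assays: human HSP60/10 and E. coli GroEL/ES each refold denatured malate dehydrogenase (dMDH). Refolding is followed through the recovered MDH enzymatic activity in a coupled read-out. IC50s come from dose-response testing. GroEL subunits are at 700 nM in the GroEL/ES assay.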

Chain of HSP60/HSP10 (P10809 whole entry): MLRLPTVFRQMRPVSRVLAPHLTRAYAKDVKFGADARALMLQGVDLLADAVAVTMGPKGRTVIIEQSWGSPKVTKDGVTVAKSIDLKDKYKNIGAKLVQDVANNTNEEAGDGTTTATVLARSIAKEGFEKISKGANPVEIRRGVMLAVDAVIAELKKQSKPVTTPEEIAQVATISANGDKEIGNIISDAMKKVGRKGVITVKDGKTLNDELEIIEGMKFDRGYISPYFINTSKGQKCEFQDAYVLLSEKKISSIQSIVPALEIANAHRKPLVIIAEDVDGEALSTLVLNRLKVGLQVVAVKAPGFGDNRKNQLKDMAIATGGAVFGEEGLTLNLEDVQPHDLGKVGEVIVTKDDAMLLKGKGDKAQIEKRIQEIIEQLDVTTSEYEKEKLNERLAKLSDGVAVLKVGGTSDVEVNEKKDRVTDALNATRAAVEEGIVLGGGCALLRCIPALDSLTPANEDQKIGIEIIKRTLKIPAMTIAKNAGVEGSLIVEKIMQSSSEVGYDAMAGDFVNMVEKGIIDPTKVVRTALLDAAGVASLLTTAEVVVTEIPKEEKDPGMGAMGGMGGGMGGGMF
Chain of HSP60/HSP10 (P61604 whole entry, further chain): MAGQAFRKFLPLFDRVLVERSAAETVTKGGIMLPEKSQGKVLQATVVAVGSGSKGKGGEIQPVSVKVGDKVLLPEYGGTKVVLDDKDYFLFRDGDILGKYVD
T2 sequence (P0A6F5 whole entry, looked up): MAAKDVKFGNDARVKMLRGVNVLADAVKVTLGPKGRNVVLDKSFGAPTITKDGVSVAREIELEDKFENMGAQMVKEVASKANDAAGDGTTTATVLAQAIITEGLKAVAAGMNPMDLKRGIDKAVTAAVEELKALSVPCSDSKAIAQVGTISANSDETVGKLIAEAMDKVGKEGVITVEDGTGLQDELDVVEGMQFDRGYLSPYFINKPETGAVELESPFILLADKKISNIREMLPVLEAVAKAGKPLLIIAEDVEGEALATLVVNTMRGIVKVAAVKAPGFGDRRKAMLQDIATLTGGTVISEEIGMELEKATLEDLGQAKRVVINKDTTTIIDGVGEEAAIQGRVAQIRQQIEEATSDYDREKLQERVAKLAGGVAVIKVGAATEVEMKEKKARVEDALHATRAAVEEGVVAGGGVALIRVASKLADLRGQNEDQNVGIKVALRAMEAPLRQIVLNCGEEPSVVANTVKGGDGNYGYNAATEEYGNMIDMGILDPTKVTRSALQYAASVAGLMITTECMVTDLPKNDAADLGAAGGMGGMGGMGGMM

SMILES	IC50 [1]	EC50 [2]	IC50 (E. coli GroEL/ES [3])	IC50 [4]	IC50 [5]	IC50 [6]	CC50 at 48 h [7]	IC50 [8]	CC50 at 48 h [9]	inhibition at 200 µM [10]	IC50 [11]	IC50 (HSP60/HSP10)	IC50 (E. coli GroEL/ES [12])	Ratio IC50 [13]	Ratio IC50 [14]
Cc1ccccc1S(=O)(=O)Nc1ccc2oc(-c3ccccc3)nc2c1	> 63 µM	197 µM	127 µM	41 µM	> 100 µM	59 µM	35 µM	29 µM	57 µM	61%	30 µM	> 100 µM	> 100 µM		
CCc1ccc(S(=O)(=O)Nc2ccc3oc(-c4ccccc4)nc3c2)cc1	> 63 µM	148 µM	237 µM	57 µM	> 100 µM	67 µM	63 µM	55 µM	81 µM	87%	42 µM	> 100 µM	> 100 µM		
C=Cc1ccc(S(=O)(=O)Nc2ccc(-c3nc4ccccc4o3)cc2)cc1	> 63 µM	> 200 µM	165 µM	47 µM	> 100 µM	52 µM	82 µM	33 µM	> 100 µM	73%	31 µM	> 100 µM	91 µM		
Cc1ccc(S(=O)(=O)Nc2ccc3oc(-c4ccccc4)nc3c2)cc1	> 63 µM	172 µM	157 µM	48 µM	> 100 µM	68 µM	53 µM	49 µM	75 µM	87%	39 µM	> 100 µM	> 100 µM		
O=S(=O)(Nc1ccc(-c2nc3ccccc3o2)cc1)c1cccc(F)c1	> 63 µM	185 µM	225 µM	62 µM	> 100 µM	91 µM	> 100 µM	80 µM	> 100 µM	80%	54 µM	71 µM	92 µM		
Cc1ccccc1S(=O)(=O)Nc1ccc(-c2nc3ccccc3o2)cc1	> 63 µM	176 µM	111 µM	52 µM	> 100 µM	38 µM	86 µM	50 µM	> 100 µM	58%	32 µM	85 µM	76 µM		
O=S(=O)(Nc1ccc(-c2nc3ccccc3o2)cc1)c1ccccc1	> 63 µM	179 µM	217 µM	65 µM	> 100 µM	80 µM	96 µM	66 µM	> 100 µM	71%	51 µM	> 100 µM	94 µM		
O=S(=O)(Nc1ccc(-c2nc3ccccc3o2)cc1)c1ccc(F)cc1	> 63 µM	144 µM	224 µM	68 µM	> 100 µM	64 µM	77 µM	76 µM	> 100 µM	83%	59 µM	73 µM	93 µM		
O=S(=O)(Nc1ccc(-c2nc3ccccc3o2)cc1)c1ccc(C(F)(F)F)cc1	> 63 µM	161 µM	159 µM	35 µM	> 100 µM	52 µM	71 µM	38 µM	94 µM	78%	39 µM	50 µM	77 µM		
NCc1ccc(S(=O)(=O)Nc2ccc(-c3nc4cc(NS(=O)(=O)c5ccc(Cl)s5)ccc4o3)cc2)cc1		26 µM		56 µM		9.1 µM		91 µM		94%	75 µM	48 µM		6.2	37
CCc1ccc(S(=O)(=O)Nc2ccc(-c3nc4ccccc4o3)cc2)cc1	> 63 µM	153 µM	172 µM	37 µM	> 100 µM	46 µM	77 µM	36 µM	82 µM	82%	31 µM	> 100 µM	91 µM		
O=S(=O)(Nc1ccc2oc(-c3ccccc3)nc2c1)c1cccs1	> 63 µM	> 200 µM	214 µM	> 100 µM	> 100 µM	81 µM	35 µM	88 µM	97 µM	68%	85 µM	90 µM	> 100 µM		
